Data published in ChEMBL document CHEMBL1629663, “Postantibiotic effects of telavancin against 16 gram-positive organisms” (Antimicrob Agents Chemother, 2009).

Tests used:
Type in all cases: functional
[1] = tested on: Staphylococcus aureus; assay: Antimicrobial activity against vancomycin-intermediate-, methicillin-resistant Staphylococcus aureus 1984 assessed as time required to induce sub-MIC effect at 0.3 times MIC exposed for 2 hrs by plate counting method
Method in brief: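 SME, viable plate count method: no prior drug exposure. About 5 × 10^6 CFU/ml in Mueller-Hinton broth at 35°C received 0.2, 0.3 or 0.4× MIC, alongside a drug-free tube. Counts were taken at the start, then every 2 h until McFarland no. 1 turbidity, as log10 CFU/ml against time. Two separate experiments, each with a new inoculum.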

[2] = tested on: Staphylococcus aureus; assay: Antimicrobial activity against vancomycin-susceptible-, methicillin-resistant Staphylococcus aureus ATCC 33591 assessed as time required to induce sub-MIC effect at 0.4 times MIC exposed for 2 hrs by plate counting method
Method in brief: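 Sub-MIC effect: cultures not preexposed to drug were diluted and handled as in the PA-SME procedure in Mueller-Hinton broth with final 0.2, 0.3 or 0.4× MIC, plus a drug-free control. Viable plate counts were taken every 2 h until McFarland 1 turbidity. Duration was derived from growth curves. Two experiments were run, each with a new inoculum.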

[3] = tested on: Enterococcus faecalis; assay: Antimicrobial activity against Enterococcus faecalis HMC 571 assessed as time required to induce sub-MIC effect at 0.3 times MIC exposed for 2 hrs by plate counting method
Method in brief: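 Unexposed Mueller-Hinton broth cultures (about 5 × 10^6 CFU/ml, 35°C) were handled as in the PA-SME set but without the 10× MIC pre-exposure. They were diluted 1:1,000, then given telavancin at final 0.2, 0.3 or 0.4× MIC, with a drug-free control. Viable counts were taken every 2 h until McFarland no. 1 turbidity. Effect duration comes from log10 CFU/ml-time plots; two separate experiments with new inocula.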

CCCCCCCCCCNCCN[C@@]1(C)C[C@H](O[C@H]2[C@H](Oc3c4cc5cc3Oc3ccc(cc3Cl)[C@@H](O)[C@@H](NC(=O)[C@@H](CC(C)C)NC)C(=O)N[C@@H](CC(N)=O)C(=O)N[C@H]5C(=O)N[C@H]3C(=O)N[C@H](C(=O)N[C@H](C(=O)O)c5cc(O)c(CNCP(=O)(O)O)c(O)c5-c5cc3ccc5O)[C@H](O)c3ccc(c(Cl)c3)O4)O[C@H](CO)[C@@H](O)[C@@H]2O)O[C@@H](C)[C@H]1O [TELAVANCIN]
PAE [1]: 2.6 h | PAE [2]: 2.3 h | PAE [3]: 2.6 h
